pIC50: −log10 of the molar value.
What was measured:
[1] = biological target: T1, GTPase KRas (Homo sapiens, UniProt P01116, G12D); experiment: Inhibition of KRAS G12D mutant in human ASPC1 cells assessed as reduction in ERK phosphorylation measured after 4 hrs by HTRF assay; format: cell-based
[2] = tested on: GTPase KRas (Homo sapiens), P01116 [G12D]; experiment: Thermal stabilization of GDP-bound KRAS G12D mutant (1 to 169 residues) (unknown origin) assessed as melting temperature incubated for 1 hrs by differential scanning fluorimetry assay
[3] = biological target: T1, GTPase KRas; experiment: Inhibition of GDP-bound biotinylated-KRAS G12D mutant (1 to 169 residues) (unknown origin) assessed as suppression of SOS1-mediated nucleotide exchange by measuring reduction in KRAS G12D mutant-RAF RBD complex formation preincubated for 60 mins followed by SOS1 addition and further incubated for 60 mins and subsequent addition of KRAS G12D mutant-RAF RBD mixture measured after 30 to 60 mins by FRET assay
[4] = biological target: T2, GTPase KRas (Homo sapiens, UniProt P01116); experiment: Thermal stabilization of wild-type GDP-bound KRAS (1 to 169 residues) (unknown origin) assessed as melting temperature incubated for 1 hrs by differential scanning fluorimetry assay
[5] = biological target: T2, GTPase KRas; experiment: Inhibition of wild-type GDP-bound biotinylated-KRAS (unknown origin) assessed as suppression of SOS1-mediated nucleotide exchange by measuring reduction in KRAS-RAF RBD complex formation preincubated for 60 mins followed by SOS1 addition and further incubated for 60 mins and subsequent addition of KRAS-RAF RBD mixture measured after 30 to 60 mins by FRET assay
[6] = organism: Homo sapiens; experiment: Selectivity ratio of IC50 for wild-type GDP-bound biotinylated-KRAS (unknown origin) to IC50 for GDP-bound biotinylated-KRAS G12D mutant (1 to 169 residues) (unknown origin)
[7] = tested on: HPAC; experiment: Antiproliferative activity against human HPAC cells assessed as reduction in cell viability measured after 5 days by Cell-Titer Glo assay; format: functional, cell-based; settings: 120 h
[8] = tested on: ASPC1; experiment: Antiproliferative activity against human ASPC1 cells assessed as reduction in cell viability measured after 5 days by Cell-Titer Glo assay; format: functional, cell-based; settings: ASPC1, 120 h
In short: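 AsPC-1 PDAC cells (KRAS G12D) grown in three-dimensional culture; viability read by Cell-Titer Glo luminescence.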

[9] = tested on: SK-LU-1; experiment: Antiproliferative activity against human SK-LU-1 cells assessed as reduction in cell viability measured after 5 days by Cell-Titer Glo assay; format: functional, cell-based; settings: SK-LU-1, 120 h
[10] = Antiproliferative activity against human Panc 04.03 cells assessed as reduction in cell viability measured after 5 days by Cell-Titer Glo assay; format: functional, cell-based; settings: Panc 04.03, 120 h
[11] = Antiproliferative activity against human GP2d cells assessed as reduction in cell viability measured after 5 days by Cell-Titer Glo assay; format: functional, cell-based; settings: 120 h
[12] = Antiproliferative activity against RAS initiative G12D cells assessed as reduction in cell viability after 5 days of treatment by Cell-Titer Glo assay; format: functional, cell-based; settings: Homo sapiens, 120 h
[13] = tested on: HPAF-II; experiment: Antiproliferative activity against human HPAF-II cells assessed as reduction in cell viability measured after 5 days by Cell-Titer Glo assay; format: functional, cell-based; settings: 120 h
[14] = Selectivity ratio of IC50 for RAS initiative wild-type cells to IC50 for RAS initiative G12D cells; format: functional
[15] = tested on: AGS; experiment: Antiproliferative activity against human AGS cells assessed as reduction in cell viability measured after 5 days by Cell-Titer Glo assay; format: functional, cell-based; settings: 120 h
[16] = Antiproliferative activity against human SNU-1033 cells assessed as reduction in cell viability measured after 5 days by Cell-Titer Glo assay; format: functional, cell-based; settings: SNU-1033, 120 h
[17] = Antiproliferative activity against RAS initiative wild-type cells assessed as reduction in cell viability after 5 days of treatment by Cell-Titer Glo assay; format: functional, cell-based; settings: Homo sapiens, 120 h
[18] = tested on: LS-513; experiment: Antiproliferative activity against human LS-513 cells assessed as reduction in cell viability measured after 5 days by Cell-Titer Glo assay; format: functional, cell-based; settings: LS-513, 120 h
[19] = tested on: ASPC1; experiment: Antitumor activity against human ASPC1 cells xenografted in mouse assessed as tumor regression at 20 mg/kg bid for 28 days relative to control; format: functional; settings: time 28 day
In short: (§1)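 Mice bearing AsPC-1 (KRAS G12D pancreatic ductal adenocarcinoma) xenografts were given repeated twice-daily doses of 3, 10 or 20 mg/kg alongside a vehicle control group, with n = 8 per group. Tumor growth inhibition or regression was assessed against vehicle, with body weight also tracked. Group means were reported with SEM, and P values were calculated versus vehicle.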

[20] = Toxicity in human ASPC1 cell xenografted mouse at 3 to 20 mg/kg bid administered for 28 days; format: organism-based; settings: in vivo, 672 h, dose 3-20 mg/kg, time 28 day
In short: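 Mice bearing AsPC-1 KRAS G12D PDAC xenografts dosed BID at 3, 10 or 20 mg/kg alongside a vehicle control group. Body weight change tracked over the treatment period together with tumour growth. Group means, n = 8, with SEM.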

[21] = tested on: ASPC1; experiment: Antitumor activity against human ASPC1 cells xenografted in mouse assessed as inhibition of tumor growth at 10 mg/kg bid for 28 days relative to control; format: functional; settings: ASPC1, 672 h, time 28 day, read-out: TGI; in short: as §1
[22] = tested on: ASPC1; experiment: Antitumor activity against human ASPC1 cells xenografted in mouse assessed as inhibition of tumor growth at 3 mg/kg bid for 28 days relative to control; format: functional; settings: ASPC1, 672 h, time 28 day, read-out: TGI; in short: as §1
[23] = tested on: ASPC1; experiment: Antitumor activity against human ASPC1 cells xenografted in mouse assessed as inhibition of tumor growth at 20 mg/kg bid for 28 days relative to control; format: functional; parameters: scale not given: the % may be the effect or the level left; settings: time 28 day; in short: as §1

CN1CCC[C@H]1COc1nc(N2C[C@H]3CC[C@@H](C2)N3)c2cc(Cl)c(-c3ccc(F)c4sc(N)c(C#N)c34)c(F)c2n1 gave a pIC50 [1] of 6.86, a ΔTm [2] of 17.1 °C and a pIC50 [3] of 8.89. It also gave a ΔTm [4] of 10.3 °C and a pIC50 [5] of 7.77.
For Nc1cc2cccc(F)c2c(-c2c(Cl)cc3c(N4C[C@H]5CC[C@@H](C4)N5)nc(OC[C@@]45CCCN4C[C@H](F)C5)nc3c2F)n1, the pIC50 [1] was 5.99, the ΔTm [2] was 7.4 °C and the pIC50 [3] was 8.22. For the same compound, the ΔTm [4] was 2.2 °C and the pIC50 [5] was less than 6.00.
Nc1nc2c(-c3c(Cl)cc4c(N5C[C@H]6CC[C@@H](C5)N6)nc(OC[C@@]56CCCN5C[C@H](F)C6)nc4c3F)ccc(F)c2s1 gave a pIC50 [1] of 6.83, a ΔTm [2] of 14.7 °C and a pIC50 [3] of 8.42. It also gave a ΔTm [4] of 7.2 °C and a pIC50 [5] of 7.40.
With N#Cc1c(N)sc2c(F)ccc(-c3c(Cl)cc4c(N5C[C@H]6CC[C@@H](C5)N6)ncnc4c3F)c12 the Ratio IC50 [6] was 188, the pIC50 [1] was 5.97 and the ΔTm [2] was 7.4 °C. It also gave a pIC50 [3] of 8.27, a ΔTm [4] of 3.7 °C and a pIC50 [5] of less than 6.00.
Compound N#Cc1c(N)sc2c(F)ccc(-c3c(Cl)cc4c(N5C[C@H]6CC[C@@H](C5)N6)nc(OC[C@@]56CCCN5C[C@H](F)C6)nc4c3F)c12 has a pIC50 [7] of 8.47, a pIC50 [8] of 7.82 and a pIC50 [9] of 8.85. For the same compound, the pIC50 [10] was 7.23, the pIC50 [11] was 9.70 and the pIC50 [12] was 7.48. For the same compound, the pIC50 [13] was 7.85, the pIC50 [1] was 8.37 and the “Ratio IC50” value [14] was greater than 100. For the same compound, the ΔTm [2] was 20.2 °C, the pIC50 [3] was 9.01 and the pIC50 [15] was 8.92. It also gave a pIC50 [16] of 5.72, a pIC50 [17] of 5.46 and a ΔTm [4] of 13.4 °C. For the same compound, the pIC50 [5] was 8.38 and the pIC50 [18] was 8.12.
Work on N#Cc1c(N)sc2c(F)ccc(-c3c(C(F)(F)F)cc4c(N5C[C@H]6CC[C@@H](C5)N6)nc(OC[C@@]56CCCN5C[C@H](F)C6)nc4c3F)c12 yielded a pIC50 [7] of 8.74, a pIC50 [8] of 8.46 and an Activity [19] of 54%. The pIC50 [9] was 9.30, the pIC50 [10] was 7.97 and the Activity [20] was “Non-Toxic”. The pIC50 [11] was 9.70, the inhibition in vivo at 10 mg/kg [21] was 77% and the pIC50 [12] was 8.24. The pIC50 [13] was 8.14, the pIC50 [1] was 8.68 and the “Ratio IC50” value [14] was greater than 100. It also gave a ΔTm [2] of 20.8 °C, a pIC50 [3] of 9.07 and a pIC50 [15] of 9.15. The pIC50 [16] was 6.21, the inhibition in vivo at 3 mg/kg [22] was 51% and the pIC50 [17] was 6.01. For the same compound, the ΔTm [4] was 8.3 °C, the pIC50 [5] was 8.41 and the pIC50 [18] was 8.70.
Work on Cc1cc(N)nc(-c2c(Cl)cc3c(N4C[C@H]5CC[C@@H](C4)N5)nc(OC[C@@H]4CCCN4C)nc3c2F)c1C(F)(F)F yielded a Ratio IC50 [6] greater than 286, a pIC50 [1] of 6.03 and a ΔTm [2] of 7.3 °C. It also gave a pIC50 [3] of 8.46, a ΔTm [4] of 1.9 °C and a pIC50 [5] of less than 6.00.
Cc1cc(N)nc(-c2c(Cl)cc3c(N4C[C@H]5CC[C@@H](C4)N5)nc(OC[C@@]45CCCN4C[C@H](F)C5)nc3c2F)c1C(F)(F)F showed a pIC50 [1] of 7.05, a ΔTm [2] of 11.7 °C and a pIC50 [3] of 8.68. It also gave a ΔTm [4] of 5.2 °C and a pIC50 [5] of 6.82.
With Cc1cc(N)nc(-c2c(Cl)cc3c(N4C[C@H]5CC[C@@H](C4)N5)nc(OCC45CCCN4CCC5)nc3c2F)c1C(F)(F)F the pIC50 [1] was 6.03, the ΔTm [2] was 10.9 °C and the pIC50 [3] was 8.68. The ΔTm [4] was 4.6 °C and the pIC50 [5] was 6.67.
In the case of N#Cc1c(N)sc2c(F)ccc(-c3c(Cl)cc4c(N5C[C@H]6CC[C@@H](C5)N6)nc(OCC5(CN6CC[C@@H](F)C6)CC5)nc4c3F)c12, the pIC50 [1] was 7.52, the ΔTm [2] was 17.8 °C and the pIC50 [3] was 9.00. For the same compound, the ΔTm [4] was 12 °C and the pIC50 [5] was 8.04.
Work on Cc1cc(N)nc(-c2c(Cl)cc3c(N4CCNC[C@@H]4C)nc(OC[C@@H]4CCCN4C)nc3c2F)c1C(F)(F)F yielded a pIC50 [1] of less than 5.00, a ΔTm [2] of 2.6 °C and a pIC50 [3] of 7.11. For the same compound, the ΔTm [4] was 1.4 °C and the pIC50 [5] was less than 6.00.
N#Cc1c(N)sc2c(F)ccc(-c3cc4nc(OC[C@@]56CCCN5C[C@H](F)C6)nc(N5C[C@H]6CC[C@@H](C5)N6)c4cc3Cl)c12 gave a pIC50 [1] of 7.37, a ΔTm [2] of 16 °C and a pIC50 [3] of 8.82. The ΔTm [4] was 9.4 °C and the pIC50 [5] was 7.94.
Work on Nc1cc2ccccc2c(-c2c(Cl)cc3c(N4C[C@H]5CC[C@@H](C4)N5)nc(OC[C@@]45CCCN4C[C@H](F)C5)nc3c2F)n1 yielded a pIC50 [1] of 5.53, a ΔTm [2] of 4.3 °C and a pIC50 [3] of 7.89. For the same compound, the ΔTm [4] was 0.8 °C and the pIC50 [5] was less than 6.00.
Compound C#Cc1c(F)ccc2cc(O)cc(-c3ncc4c(N5C[C@H]6CC[C@@H](C5)N6)nc(OC[C@@]56CCCN5C[C@H](F)C6)nc4c3F)c12 [MRTX-1133] has a pIC50 [7] of 8.38, a pIC50 [8] of 7.96 and a pIC50 [9] of 8.57. The pIC50 [10] was 7.56, the Activity [20] was “Non-Toxic” and the pIC50 [11] was 9.40. The inhibition in vivo at 10 mg/kg [21] was 83%, the pIC50 [12] was 7.79 and the pIC50 [13] was 7.83. For the same compound, the “Ratio IC50” value [14] was greater than 100, the pIC50 [15] was 8.49 and the Activity [23] was 94%. It also gave a pIC50 [16] of 5.30, an inhibition in vivo at 3 mg/kg [22] of 61% and a pIC50 [17] of 5.19. It also gave a pIC50 [18] of 8.09.

Reference: ChEMBL document CHEMBL5370635, “Structure-Based Design and Synthesis of Potent and Selective KRAS G12D Inhibitors” (ACS Med Chem Lett, 2023)
